Reference: paper PMC3331960 (Nature chemical biology, 2012)
Several values for one entry are separate records, joined by “and”; a condition that tells them apart may be missing. Equal values may be shown once. Where no end group is shown, it is not given here. The star is where a group is joined. Biotin = O=C1N[C@H]2[C@H](CS[C@H]2CCCCC(=O)*)N1

What was measured:
[1] = target: T1, TIR1-IAA7 (Arabidopsis thaliana, UniProt Q38825+Q570C0); assay: [3H]-IAA radioligand binding; details: for Ki: Ki (Mean ± SEM), TIR1-IAA7, cold competitor vs [3H] IAA
T1 sequence (Q570C0 1-594): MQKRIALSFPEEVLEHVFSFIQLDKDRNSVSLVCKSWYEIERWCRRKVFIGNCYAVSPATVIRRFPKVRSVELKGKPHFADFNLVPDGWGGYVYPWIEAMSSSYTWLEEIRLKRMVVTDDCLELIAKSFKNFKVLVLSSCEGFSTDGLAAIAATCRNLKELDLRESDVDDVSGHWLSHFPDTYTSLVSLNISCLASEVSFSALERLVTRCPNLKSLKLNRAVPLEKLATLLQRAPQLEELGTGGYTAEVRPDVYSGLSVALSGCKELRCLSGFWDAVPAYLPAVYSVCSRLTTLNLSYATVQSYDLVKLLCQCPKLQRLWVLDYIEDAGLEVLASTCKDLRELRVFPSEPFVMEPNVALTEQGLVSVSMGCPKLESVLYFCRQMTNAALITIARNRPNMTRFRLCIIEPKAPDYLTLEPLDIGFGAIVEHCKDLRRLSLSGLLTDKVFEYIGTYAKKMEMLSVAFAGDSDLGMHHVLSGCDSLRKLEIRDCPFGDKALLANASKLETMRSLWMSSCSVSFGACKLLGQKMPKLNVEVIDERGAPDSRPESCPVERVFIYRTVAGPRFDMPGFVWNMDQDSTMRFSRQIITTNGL
T1 sequence (Q39255 1-160 partner): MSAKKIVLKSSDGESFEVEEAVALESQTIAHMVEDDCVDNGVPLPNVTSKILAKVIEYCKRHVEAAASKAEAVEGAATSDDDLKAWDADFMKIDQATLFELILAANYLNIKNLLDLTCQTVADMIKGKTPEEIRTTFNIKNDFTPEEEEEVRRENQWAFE
T1 sequence (Q38825 1-243): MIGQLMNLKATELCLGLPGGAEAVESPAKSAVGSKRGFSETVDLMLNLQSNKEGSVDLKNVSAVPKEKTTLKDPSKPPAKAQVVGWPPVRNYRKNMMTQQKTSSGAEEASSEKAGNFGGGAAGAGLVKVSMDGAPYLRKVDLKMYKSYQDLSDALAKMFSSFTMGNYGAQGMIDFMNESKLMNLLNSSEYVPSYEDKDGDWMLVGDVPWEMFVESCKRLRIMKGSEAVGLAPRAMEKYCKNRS
Outline: (§1)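 ASK1-TIR1 or ASK1-AFB5 (0.44 μg, insect cells) with E. coli GST-IAA7 (1:10 molar), >1 h at 4°C in pH 8.0 Tris binding buffer. KD from [³H]-IAA saturation binding. Ki from competition with cold 1-NAA, 2,4-D or picloram against fixed [³H]-IAA (5–100 nM), fitted to a one-site competition model by nonlinear regression. Filter binding with scintillation read-out; triplicates.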

[2] = target: AFB5-IAA7 (Arabidopsis thaliana, UniProt Q38825+Q9LTX2); assay: [3H]-IAA radioligand binding
Outline: as §1

[3] = target: T2, TIR1-IAA7 DII (Arabidopsis thaliana, UniProt Q38825+Q570C0, DEL96-243); assay: Surface plasmon resonance, TIR1 over immobilized IAA7 DII peptide; format: binding; details: for dissociation of the TIR1-IAA7 DII complex (SPR): 50 μM ligand concentration; for TIR1 association with the DII peptide (SPR): co-injection of TIR1 with auxin, vs no auxin
[4] = target: T3, TIR1-IAA7 interaction (Arabidopsis thaliana, UniProt Q38825+Q570C0); assay: LexA yeast two-hybrid, auxin-induced TIR1-IAA7 interaction; format: cell-based; details: 50 μM auxins in selective media
T3 sequence (Q570C0 1-594): T1 sequence (Q570C0 1-594)
T3 sequence (Q38825 1-243): T1 sequence (Q38825 1-243)

[5] = target: AFB5-IAA7 DII (Arabidopsis thaliana, UniProt Q38825+Q9LTX2, DEL96-243); assay: Surface plasmon resonance, AFB5 over immobilized IAA7 DII peptide; format: binding; details: 50 μM picloram
[6] = test system: Arabidopsis wild type plants (Col-0); assay: Root elongation assay of seedlings; format: in vivo, Arabidopsis thaliana; details: 40 or 80 nM 2,4-D, 4 days, Col-0 seedlings
Outline: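 Seedlings grown 5 days on MS medium, then transferred to medium with 2,4-D. Root elongation was measured after 4 more days and expressed as a proportion of growth without auxin. Col-0, tir1-1 and tir1-1 afb2-3 were tested; error bars are STDEV.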

[7] = target: TIR1-IAA14 (Arabidopsis thaliana, UniProt Q38832+Q570C0); assay: [3H]-IAA homologous competitive binding, TIR1-IAA14; details: TIR1-IAA14, homologous competition
Outline: (§2)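 Homologous competition: insect-cell ASK1-TIR1 (0.44 μg) plus E. coli GST-Aux/IAA (1:10 molar), in pH 8.0 Tris binding buffer, >1 h at 4°C. Fixed [³H]-IAA (5, 10, 25 or 100 nM, kept below half the IC50) with rising cold IAA. Filter binding, scintillation counting. Specific binding fitted to a one-site competition model by nonlinear regression. Independent assays run in triplicate.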

[8] = target: TIR1-IAA3 (Arabidopsis thaliana, UniProt Q38822+Q570C0); assay: [3H]-IAA saturation binding, TIR1-IAA3; details: Kd (Mean ± SEM)
Outline: (§3)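 Saturation binding: insect-cell ASK1-TIR1 (0.44 μg) with GST-tagged full-length, truncated or degron-mutated IAA protein from E. coli (1:10 molar). Incubated >1 h at 4°C in pH 8.0 Tris/NaCl/glycerol/Tween buffer with at least six [³H]-IAA concentrations either side of the KD. Filter-trapped and scintillation counted; nonspecific binding determined with 1000x cold IAA. KD by nonlinear regression; independent assays in triplicate.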

[9] = target: TIR1-IAA17 (Arabidopsis thaliana, UniProt P93830+Q570C0); assay: [3H]-IAA homologous competitive binding, TIR1-IAA17; details: Kd (Mean ± SEM), TIR1-IAA17, homologous competition
Outline: as §2

[10] = target: TIR1-IAA1 (Arabidopsis thaliana, UniProt P49677+Q570C0); assay: [3H]-IAA homologous competitive binding, TIR1-IAA1; details: Kd (Mean ± SEM), TIR1-IAA1, homologous competition
Outline: as §2

[11] = target: TIR1-IAA28 (Arabidopsis thaliana, UniProt Q570C0+Q9XFM0); assay: [3H]-IAA homologous competitive binding, TIR1-IAA28; details: Kd (Mean ± SEM), TIR1-IAA28, homologous competition
Outline: as §2

[12] = target: TIR1-IAA12 GWPPVR (Arabidopsis thaliana, UniProt Q38830+Q570C0, G77R/I76V); assay: [3H]-IAA saturation binding, TIR1-IAA12 GWPPVR
Outline: as §3

[13] = target: TIR1-IAA31 (Arabidopsis thaliana, UniProt Q570C0+Q8H174); assay: [3H]-IAA binding, TIR1-IAA31
Outline: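 ASK1-TIR1 (insect cells, 0.44 μg) and full-length GST-IAA31 (E. coli, 1:10 molar) were incubated with [³H]-IAA >1 h at 4°C in pH 8.0 Tris buffer, then filter-bound and scintillation counted. KD came from nonlinear regression of saturation and/or homologous competition binding data; independent assays run in triplicate.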

[14] = target: TIR1-DI-DII (Arabidopsis thaliana, UniProt Q38825+Q570C0); assay: [3H]-IAA saturation binding, TIR1-DI-DII
Outline: as §3

[15] = target: T2, TIR1-IAA7 DII; assay: [3H]-IAA saturation binding, TIR1 with biotinylated IAA7 DII peptide; details: Kd (Mean ± SEM), TIR1-biotinylated peptide DII of IAA7, saturation binding
[16] = target: TIR1-IAA7^axr2-1 (Arabidopsis thaliana, UniProt Q38825+Q570C0, P87S); assay: [3H]-IAA binding at 200 nM, TIR1-IAA7 axr2-1; details: 200 nM [3H] IAA
Outline: (§4)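 ASK1-TIR1 (tagged, co-expressed in Hi5 insect cells) and GST-Aux/IAA or mutant (E. coli), at 0.44 μg and 1:10 molar ratio as applicable, or synthetic biotinylated degron peptide. Incubated >1 h at 4°C in Tris-HCl pH 8.0/200 mM NaCl/10% glycerol/0.1% Tween 20 with [³H]-IAA (20 Ci/mmol). Trapped on PEI-treated glass-fibre filters, washed thrice, scintillation counted. Nonspecific binding determined with 1000x cold IAA.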

[17] = target: TIR1-IAA7 K35Q (Arabidopsis thaliana, UniProt Q38825+Q570C0, K35Q); assay: [3H]-IAA binding at 200 nM, TIR1-IAA7 K35Q; details: 200 nM [3H]-IAA, Lys35Gln mutant compared to TIR1-IAA7
[18] = target: TIR1-IAA7 K35Q R36Q (Arabidopsis thaliana, UniProt Q38825+Q570C0, K35Q/R36Q); assay: [3H]-IAA binding at 200 nM, TIR1-IAA7 K35Q R36Q; details: 200 nM [3H]-IAA, Lys35Gln Arg36Gln mutant compared to TIR1-IAA7
[19] = target: TIR1 (Arabidopsis thaliana, UniProt Q570C0); assay: [3H]-IAA binding at 200 nM, TIR1 alone; details: 200 nM [3H] IAA
Outline: as §4

[20] = test system: TIR1-slr; assay: [3H]-IAA binding at 200 nM, TIR1-ASK1 with slr; parameters: species or system Arabidopsis thaliana; details: 200 nM [3H] IAA, TIR1-ASK1 and slr
Outline: as §4

[21] = target: TIR1-bdl (Arabidopsis thaliana, UniProt Q570C0); assay: [3H]-IAA binding at 200 nM, TIR1-ASK1 with bdl; details: 200 nM [3H] IAA, TIR1-ASK1 and bdl
Outline: as §4

[22] = target: IAA7 (Arabidopsis thaliana, UniProt Q38825); assay: [3H]-IAA binding at 200 nM, IAA7 alone; details: 200 nM [3H] IAA
Outline: as §4

[23] = target: IAA7 DII (Arabidopsis thaliana, UniProt Q38825); assay: [3H]-IAA binding at 200 nM, IAA7 DII peptide alone; details: 200 nM [3H] IAA
Outline: as §4

[24] = target: T4, TIR1-ASK1 complex (Arabidopsis thaliana, UniProt Q570C0;Q39255); assay: SPR
T4 sequence 1: T1 sequence (Q570C0 1-594)
T4 sequence 2: T1 sequence (Q39255 1-160 partner)

For Nc1c(Cl)c(Cl)nc(C(=O)O)c1Cl [picloram, 4-amino-3,5,6-trichloro-2-pyridinecarboxylic acid], the Ki [1] was 3900 ± 910 nM, the Ki ([2]; Ki (Mean ± SEM), AFB5-IAA7, cold competitor vs [3H] IAA) was 54.9 nM and 54.7 nM and the “dissociation of the TIR1-IAA7 DII complex (SPR)” value [3] was “rapid dissociation”. The “TIR1 association with the DII peptide (SPR)” value (“TIR1 association” for short) [3] was “enhanced association with the peptide”, the “TIR1-IAA7 interaction in yeast (β-galactosidase expression)” value (shortened to “TIR1-IAA7 interaction in yeast”) [4] was “promoted TIR1-IAA7 interaction, but not to the same extent as IAA” and the “assembly of the AFB5-IAA7 complex (SPR)” value [5] was “promotes rapid assembly”.

O=C(O)Cc1cccc2ccccc12 [1-NAA, 1-naphthaleneacetic acid] was tested, and the “TIR1 association” value [3] was “enhanced association with the peptide” and the “TIR1-IAA7 interaction in yeast” value [4] was “promoted TIR1-IAA7 interaction, but not to the same extent as IAA”.

With O=C(O)COc1ccc(Cl)cc1Cl [2,4-D, 2,4-dichlorophenoxyacetic acid] the Ki [1] was 248 to 1000 nM, the “dissociation of the TIR1-IAA7 DII complex (SPR)” value [3] was “much more rapid dissociation rate” and the “TIR1 association” value [3] was “enhanced association with the peptide”. For the same molecule, the “TIR1-IAA7 interaction in yeast” value [4] was “promoted TIR1-IAA7 interaction, but not to the same extent as IAA” and the root elongation [6] was “inhibits root growth elongation”.

O=C(O)Cc1c[nH]c2ccccc12 [IAA, Indole-3-acetic acid] showed a Kd [1] of 17.8 ± 7.81 nM, a Kd [2] of 51.3 ± 12.6 nM and a Kd [7] of 10.1 nM. It also gave a Kd [8] of 17 ± 3.43 nM, a Kd [9] of 33 ± 3 nM and a Kd [10] of 44.3 ± 6.67 nM. For the same molecule, the Kd [11] was ~75 nM and 75 nM, the Kd [12] was 72.5 ± 21.6 nM and the Kd [13] was > 1000 nM. For the same molecule, the Kd [14] was 13.8 ± 4.63 nM, the Kd [15] was 218 nM and the “TIR1 association” value [3] was “enhanced association with the peptide”. The “binding of [3H] IAA” value [16] was “did not bind auxin”, the auxin binding diminished [17] was “around 50%” and the auxin binding diminished [18] was “around 50%”. The “binding of [3H] IAA” value [19] was “lacked appreciable binding”, the “specific binding of [3H] IAA” value [20] was “abolish specific auxin binding” and the “specific binding of [3H] IAA” value [21] was “abolish specific auxin binding”. The “binding of [3H] IAA” value [22] was “lacked appreciable binding” and the “binding of [3H] IAA” value [23] was “lacked appreciable binding”.

Biotin-AKAQVVGWPPVRNYRKN [Biotinylated DII IAA7 peptide (SPR)]: binds [24].
